Measured values taken from ChEMBL document CHEMBL4396876, “Antisulfatase, Osteogenic, and Anticancer Activities of Steroid Sulfatase Inhibitor EO-33 in Mice” (J Med Chem, 2019).

Key:
Mus musculus [1] = assay: (§1) Ex vivo inhibition of STS in ovariectomized Balb/c mouse liver homogenates assessed as reduction in transformation of [3H]-E1S into [3H]-E1 at 30 mg/kg, sc administered twice daily starting from day 2 to day 10 using MC/EtOH formulation and E1S addition on day 5 to 10 measured on day 11 by liquid scintillation counting method relative to control; format: functional
Procedure, shortened: (§2)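 Livers collected on day 11 from the OVX Balb/c uterotrophic protocol and homogenized in cold pH 7.4 phosphate buffer with protease inhibitors. 2000 g supernatant, 100 or 500 µg protein, incubated with [3H]-E1S/E1S (final 1 µM) in PBS for 2 h at 37 °C. Xylene extraction, then scintillation counting of both phases. Result given as % E1 formed. Triplicate.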

[2] = Plasma concentration in Balb/c mouse at 30 mg/kg, po administered via gavage as single dose using MC/EtOH formulation measured at 1 hr by LC-MS/MS analysis; format: ADME, organism-based
Procedure, shortened: (§3)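 Female Balb/c mice, fasted 8 h with free water, given a single dose in 0.1 mL vehicle: EO-33 dissolved in EtOH, then aqueous 0.4% methylcellulose added to a final 8% EtOH. Sacrificed under isoflurane at 1, 3, 7, 12 and 24 h (2–3 mice/group). Cardiac blood collected into K-EDTA and plasma stored at −80 °C. LC-MS/MS on 100 µL plasma. AUC0-24h taken from the five time points.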

[3] = Lipophilicity, log P of the compound; format: physicochemical; details: octanol/water
[4] = Plasma concentration in Balb/c mouse at 2 mg/kg, sc administered as single dose using MC/EtOH formulation measured after 12 hrs by LC-MS/MS analysis; format: ADME, organism-based; procedure, shortened: as §3
Mus musculus [5] = assay: as §1, with “15” for “30”; format: functional; procedure, shortened: as §2
Mus musculus [6] = assay: In vivo inhibition of STS in ovariectomized Balb/c mouse assessed as reduction in E1S-stimulated uterus weight at 30 mg/kg, sc administered twice daily starting from day 2 to day 10 using MC/EtOH formulation and E1S addition on day 5 to 10 measured on day 11 relative to control; format: functional
Procedure, shortened: (§4)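 Female Balb/c mice (15–20 g) ovariectomized under isoflurane, 5/group. Inhibitor given SC in 0.1 mL MC:EtOH (92:8) on days 2–10. E1S (2 µg/mouse, BID) or E1 (0.06 µg/mouse, ID) given SC on days 5–10. Vehicle controls included. Uterus dissected and weighed on day 11. Means ± SEM.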

MCF7 = assay: Antitumor activity against human MCF7 cells xenografted in nu/nu Br athymic mouse assessed as effect on […]-stimulated tumor growth by measuring tumor size at 30 mg/kg, sc administered 6 days per week for […] using MC/EtOH formulation measured post-last dose (reference value: 171 %); format: functional
[7] = Plasma concentration in Balb/c mouse at 30 mg/kg, sc administered as single dose using MC/EtOH formulation measured after 7 hrs by LC-MS/MS analysis; format: ADME, organism-based; procedure, shortened: as §3
Mus musculus [8] = assay: Anti-estrogenic activity in ovariectomized Balb/c mouse assessed as reversal of E1-induced estrogenic effect at 30 mg/kg, sc administered once daily starting from day 2 to day 10 using MC/EtOH formulation and E1 addition on day 5 to 10 measured on day 11; format: organism-based; details: in vivo; procedure, shortened: as §4
[9] = AUC (0 to 24 hrs) in Balb/c mouse assessed as (4-(((furan-2-ylmethyl)((5-methylthiophen-2-yl)methyl)amino)methyl)phenyl)(7-hydroxy-3,4-dihydroisoquinolin-2(1H)-yl)methanone level at 30 mg/kg, po administered via gavage as single dose using MC/EtOH formulation by LC-MS/MS analysis; format: ADME, organism-based; set-up: dose 30 mg/kg, time < 24 hr, route oral; details: in vivo
[10] = Plasma concentration in Balb/c mouse at 30 mg/kg, po administered via gavage as single dose using MC/EtOH formulation measured after 12 hrs by LC-MS/MS analysis; format: ADME, organism-based; procedure, shortened: as §3
[11] = Plasma concentration in Balb/c mouse at 2 mg/kg, sc administered as single dose using MC/EtOH formulation measured after 3 hrs by LC-MS/MS analysis; format: ADME, organism-based; procedure, shortened: as §3
[12] = Plasma concentration in Balb/c mouse at 2 mg/kg, sc administered as single dose using MC/EtOH formulation measured at 1 hr by LC-MS/MS analysis; format: ADME, organism-based; procedure, shortened: as §3
[13] = Toxicity in ovariectomized-induced C57BL/6 mouse model of osteoporosis assessed as effect on body weight at 30 mg/kg, sc administered 6 days per week for 70 days using MC/EtOH formulation measured post last dose; format: organism-based; details: in vivo
Procedure, shortened: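 Female C57BL/6 mice, 63-70 days old, ovariectomized under isoflurane (sham-operated controls), randomized by weight into groups of 8. Treated SC in 0.1 mL MC:EtOH (92:8) over 70 days; sham and OVX controls received vehicle alone. Mice weighed at the end of the protocol before necropsy.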

[14] = Plasma concentration in Balb/c mouse at 10 mg/kg, sc administered as single dose using MC/EtOH formulation measured after 12 hrs by LC-MS/MS analysis; format: ADME, organism-based; procedure, shortened: as §3
Mus musculus [15] = assay: Osteogenic activity in ovariectomized-induced C57BL/6 mouse model of osteoporosis assessed as recovery of tibia calcium content at 30 mg/kg, sc administered 6 days per week for 70 days using MC/EtOH formulation by Triple Quad ICP-MS analysis relative to control; format: functional
Procedure, shortened: (§5)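 Female C57BL/6 mice (63–70 days) ovariectomized under isoflurane; sham controls kept. 8/group, dosed SC in 0.1 mL MC:EtOH (92:8) for 70 days. Tibias excised and weighed (mg/g body weight). Calcium measured by ICP-MS after calcination at 600 °C for 6 h and HNO3 microwave digestion; expressed as mg/g tibia.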

[16] = Toxicity in nu/nu Br athymic mouse xenografted with human […] MCF7 cells assessed as effect on body weight at 30 mg/kg, sc administered 6 days per week for […] using MC/EtOH formulation measured 3 hrs post-last dose; format: organism-based; details: in vivo
Procedure, shortened: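 MCF-7 cells (grown in DME-F12 with 5% FBS and 1 nM estradiol) inoculated SC at 4.1 x 10^6 cells in 30% Matrigel into both flanks of bilaterally ovariectomized nude mice, three days after surgery; E2S 50 µg/mouse SC three times weekly. Test agent SC 6 days/week in 0.1 mL MC:EtOH (92:8) for 28 days; vehicle-only controls. Mice weighed and killed 3 h after last dose; livers removed.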

[17] = Plasma concentration in Balb/c mouse at 30 mg/kg, sc administered as single dose using MC/EtOH formulation measured at 1 hr by LC-MS/MS analysis; format: ADME, organism-based; procedure, shortened: as §3
[18] = Plasma concentration in Balb/c mouse at 30 mg/kg, sc administered as single dose using MC/EtOH formulation measured after 12 hrs by LC-MS/MS analysis; format: ADME, organism-based; procedure, shortened: as §3
[19] = Plasma concentration in Balb/c mouse at 2 mg/kg, sc administered as single dose using MC/EtOH formulation measured after 7 hrs by LC-MS/MS analysis; format: ADME, organism-based; procedure, shortened: as §3
Mus musculus [20] = assay: Osteogenic activity in ovariectomized-induced C57BL/6 mouse model of osteoporosis assessed as recovery of tibia weight at 30 mg/kg, sc administered 6 days per week for 70 days using MC/EtOH formulation relative to control; format: functional; procedure, shortened: as §5
[21] = Plasma concentration in Balb/c mouse at 10 mg/kg, sc administered as single dose using MC/EtOH formulation measured at 1 hr by LC-MS/MS analysis; format: ADME, organism-based; procedure, shortened: as §3

concentration at 1 h [2]: 308 ng/mL
logP [3]: 4.02
concentration at 12 h [4]: 1 ng/mL
concentration at 7 h [7]: 530 ng/mL
AUC [9]: 10 ng·h/mL
concentration at 12 h [10]: 3 ng/mL
concentration at 3 h [11]: 33 ng/mL
concentration at 1 h [12]: 681 ng/mL
concentration at 12 h [14]: 4 ng/mL
concentration at 1 h [17]: 2600 ng/mL
concentration at 12 h [18]: 64 ng/mL
concentration at 7 h [19]: 1 ng/mL
concentration at 1 h [21]: 2600 ng/mL
SMILES: Cc1ccc(CN(Cc2ccc(C(=O)N3CCc4ccc(OS(N)(=O)=O)cc4C3)cc2)Cc2ccco2)s1
inhibition in vivo at 30 mg/kg (Mus musculus [1]): 81%
inhibition in vivo at 15 mg/kg (Mus musculus [5]): 71%
inhibition in vivo at 30 mg/kg (Mus musculus [6]): 69%
Activity (MCF7): 72%
Activity (Mus musculus [8]): Non-Toxic
Activity [13]: Non-Toxic
Activity (Mus musculus [15]): 71%
Activity [16]: Non-Toxic
Activity (Mus musculus [20]): 100%
